Measurements reported in PMC9512414 (International Journal of Nanomedicine, 2022).

System: lung tumor
Experiment: 18F-FDG PET imaging of Kras metastatic lung cancer patients
Type: in vivo
Settings: Kras metastatic patients (Stage IV), in relation to control groups
How it was run: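 Patients had 18F-FDG PET/CT at baseline before combined test treatment, after three treatment cycles (interim), and after treatment ended (late). Each patient had at least two scans. Images were reconstructed by ordered subset expectation maximization with six iterations and 12 subsets.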

B1: Daclizumab: FDA-approved drug, CD25 inhibitor (antibody, chains of the INN, looked up, V domains shown)
VH: QVQLVQSGAEVKKPGSSVKVSCKASGYTFTSYRMHWVRQAPGQGLEWIGYINPSTGYTEYNQKFKDKATITADESTNTAYMELSSLRSEDTAVYYCARGGGVFDYWGQGTLVTVSS
VL: DIQMTQSPSTLSASVGDRVTITCSASSSISYMHWYQQKPGKAPKLLIYTTSNLASGVPARFSGSGSGTEFTLTISSLQPDDFATYYCHQRSTYPLTFGQGTKVEVK
**Q.** How did the “tumor burden by comparative 18F-FDG PET imaging” value turn out when B1 was run?
**A.** Its value is “lower tumor burden”.
